# Data reported in paper PMC12502093 (RSC Advances, 2025).
# Tests used:
# MCF7 cells = experiment: Neutral red uptake cytotoxicity assay, MCF7; assay type: cell-based, human
# Outline: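 Neutral red uptake. Log-phase cells were grown in DMEM with 10% FBS at 37 °C, 5% CO2, at 10^4 cells/well. They were exposed 48 h to 12.5, 25, 50 and 100 μM test compound (DMSO final <0.2%), then given neutral red medium for 2 h and washed with DPBS. Dye was extracted with 1% acetic acid/50% ethanol and read at 450/630 nm. IC50 came from log concentration versus intensity, three runs averaged. SI = MDCK IC50 / MCF7 IC50.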
# IL6 = experiment: qRT-PCR gene expression in MCF7 cells: IL6; assay type: cell-based, human; conditions: compound at IC50, 48 h, relative to β-Actin, vs control
# Outline: (§1)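 MCF7 cells (3 × 10^4 per well) were treated 48 h with test compound. Total RNA was column-extracted and reverse-transcribed to first-strand cDNA. SYBR Green qPCR ran 95 °C 10 min, then 40 cycles of 95 °C 15 s, 60 °C 30 s, 72 °C 30 s. Expression was normalised to β-Actin by 2−ΔΔCT relative to untreated control. Data are mean ± SEM; Student's t-test, P < 0.05.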
# STAT3 [1] = experiment: qRT-PCR gene expression in MCF7 cells: STAT3; assay type: cell-based, human; conditions: compound at IC50, 48 h, relative to β-Actin, vs control
# Outline: as §1
# BAX = experiment: qRT-PCR gene expression in MCF7 cells: BAX; assay type: cell-based, human; conditions: compound at IC50, 48 h, relative to β-Actin, vs control
# Outline: as §1
# Cyclin D1 = experiment: qRT-PCR gene expression in MCF7 cells: Cyclin D1; assay type: cell-based, human; conditions: compound at IC50, 48 h, relative to β-Actin, vs control
# Outline: as §1
# c-MYC = experiment: qRT-PCR gene expression in MCF7 cells: c-MYC; assay type: cell-based, human; conditions: compound at IC50, 48 h, relative to β-Actin, vs control
# Outline: as §1
# S. aureus ATCC 25923 = experiment: Agar well diffusion test; assay type: cell-based; conditions: AWDT
# Outline: (§2)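 Agar well diffusion. Test compounds were placed in wells on agar inoculated with the reference strain or isolate. After incubation, inhibition zone diameters were measured in mm with a caliper. Runs were in triplicate and the zone averaged. Scale: 0 = no inhibition; 0–6 mm (−); 7–11 mm (+); 12–14 mm (++); 15–17 mm (+++).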
# E. coli O157 ATCC 700728 = experiment: Agar well diffusion test; assay type: cell-based; conditions: AWDT
# Outline: as §2
# C. albicans ATCC 10231 [2] = experiment: Agar well diffusion test; assay type: cell-based; conditions: AWDT
# A. flavus isolate = experiment: Agar well diffusion test; assay type: cell-based; conditions: AWDT
# Outline: as §2
# C. albicans ATCC 10231 [3] = experiment: Minimum inhibitory concentration, C. albicans; assay type: cell-based; conditions: Candida albicans, ATCC10231, read-out: MIC (mg mL^−1)
# Outline: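 MIC was determined by a previously reported method for compounds selected from the well-diffusion screen and is expressed in mg mL−1. […] For C. albicans, 100 μL of negative cells went onto potato dextrose agar at 25 °C/72 h.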
# STAT3 [4] = molecular target: STAT3 (Homo sapiens, UniProt P40763); experiment: STAT3 tyrosine phosphorylation inhibition; assay type: biochemical
# Sequence of STAT3 (Homo sapiens, UniProt P40763) (P40763 whole entry): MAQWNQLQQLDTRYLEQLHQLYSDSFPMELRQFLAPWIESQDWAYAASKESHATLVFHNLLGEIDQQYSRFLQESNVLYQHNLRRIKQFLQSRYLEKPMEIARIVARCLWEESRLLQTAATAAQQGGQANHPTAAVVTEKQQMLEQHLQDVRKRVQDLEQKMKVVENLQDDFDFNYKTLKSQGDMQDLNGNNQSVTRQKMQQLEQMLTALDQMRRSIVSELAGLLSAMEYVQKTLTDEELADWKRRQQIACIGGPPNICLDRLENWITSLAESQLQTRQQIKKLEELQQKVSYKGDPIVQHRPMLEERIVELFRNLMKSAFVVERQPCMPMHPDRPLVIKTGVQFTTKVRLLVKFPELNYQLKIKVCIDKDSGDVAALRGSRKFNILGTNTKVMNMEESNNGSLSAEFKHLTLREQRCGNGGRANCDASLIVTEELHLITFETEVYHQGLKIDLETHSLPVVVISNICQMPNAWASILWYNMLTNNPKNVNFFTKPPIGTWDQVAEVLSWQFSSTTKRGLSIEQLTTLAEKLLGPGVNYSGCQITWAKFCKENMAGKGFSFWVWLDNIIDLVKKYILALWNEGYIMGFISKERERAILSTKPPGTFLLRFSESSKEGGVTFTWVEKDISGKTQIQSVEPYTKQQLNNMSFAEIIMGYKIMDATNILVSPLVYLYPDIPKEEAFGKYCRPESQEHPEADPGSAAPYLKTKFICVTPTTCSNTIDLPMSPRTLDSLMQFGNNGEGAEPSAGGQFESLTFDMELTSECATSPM
# S. aureus DNA gyrase [5] = molecular target: T1, S. aureus DNA gyrase (Staphylococcus aureus, UniProt P0A0K8); experiment: S. aureus DNA gyrase supercoiling assay; assay type: biochemical
# T1 sequence (P0A0K8 whole entry): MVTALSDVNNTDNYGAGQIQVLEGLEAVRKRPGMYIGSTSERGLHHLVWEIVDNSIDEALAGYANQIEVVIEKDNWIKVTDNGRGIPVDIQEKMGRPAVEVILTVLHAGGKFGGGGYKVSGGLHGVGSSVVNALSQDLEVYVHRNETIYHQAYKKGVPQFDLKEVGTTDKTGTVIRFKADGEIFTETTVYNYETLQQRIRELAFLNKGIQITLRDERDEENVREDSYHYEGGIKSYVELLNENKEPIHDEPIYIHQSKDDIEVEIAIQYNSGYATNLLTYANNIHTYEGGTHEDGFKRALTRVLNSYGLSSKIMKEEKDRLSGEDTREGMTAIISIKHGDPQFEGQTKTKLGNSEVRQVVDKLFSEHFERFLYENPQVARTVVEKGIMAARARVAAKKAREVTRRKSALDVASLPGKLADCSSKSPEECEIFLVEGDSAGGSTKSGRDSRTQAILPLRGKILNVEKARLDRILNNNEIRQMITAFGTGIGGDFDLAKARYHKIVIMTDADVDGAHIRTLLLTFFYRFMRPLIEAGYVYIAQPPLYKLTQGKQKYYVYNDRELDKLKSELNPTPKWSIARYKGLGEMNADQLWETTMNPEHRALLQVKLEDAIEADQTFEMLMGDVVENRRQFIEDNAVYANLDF
# T1 sequence (P20831 whole entry partner): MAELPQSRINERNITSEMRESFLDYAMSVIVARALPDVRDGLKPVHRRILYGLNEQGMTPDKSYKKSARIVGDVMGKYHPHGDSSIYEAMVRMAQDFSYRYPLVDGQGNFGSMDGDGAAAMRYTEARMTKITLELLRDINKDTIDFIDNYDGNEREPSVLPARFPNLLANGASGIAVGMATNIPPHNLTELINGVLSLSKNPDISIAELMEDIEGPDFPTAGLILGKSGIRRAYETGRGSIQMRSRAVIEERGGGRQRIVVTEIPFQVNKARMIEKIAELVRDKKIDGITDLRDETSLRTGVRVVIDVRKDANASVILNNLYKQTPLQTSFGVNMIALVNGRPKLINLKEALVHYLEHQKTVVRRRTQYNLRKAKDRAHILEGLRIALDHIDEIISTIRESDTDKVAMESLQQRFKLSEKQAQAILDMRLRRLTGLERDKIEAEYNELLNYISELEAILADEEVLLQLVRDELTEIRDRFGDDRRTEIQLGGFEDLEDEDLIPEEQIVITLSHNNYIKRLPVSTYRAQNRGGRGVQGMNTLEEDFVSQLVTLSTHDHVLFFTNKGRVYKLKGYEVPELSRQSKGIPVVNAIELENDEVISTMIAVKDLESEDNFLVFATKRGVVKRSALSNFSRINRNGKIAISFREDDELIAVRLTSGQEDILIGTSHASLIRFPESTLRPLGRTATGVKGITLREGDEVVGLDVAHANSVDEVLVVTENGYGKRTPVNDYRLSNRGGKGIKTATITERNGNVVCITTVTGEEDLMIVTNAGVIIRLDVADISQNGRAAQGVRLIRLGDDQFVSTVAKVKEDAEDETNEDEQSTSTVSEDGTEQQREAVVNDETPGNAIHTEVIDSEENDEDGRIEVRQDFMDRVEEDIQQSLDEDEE
# S. aureus DNA gyrase [6] = molecular target: T1, S. aureus DNA gyrase; experiment: S. aureus DNA gyrase ATPase assay; assay type: biochemical
# [7] = molecular target: T2, S. aureus topoisomerase IV (Staphylococcus aureus, UniProt P0C1S7); experiment: S. aureus topoisomerase IV decatenation assay; assay type: biochemical
# T2 sequence (P0C1S7 whole entry): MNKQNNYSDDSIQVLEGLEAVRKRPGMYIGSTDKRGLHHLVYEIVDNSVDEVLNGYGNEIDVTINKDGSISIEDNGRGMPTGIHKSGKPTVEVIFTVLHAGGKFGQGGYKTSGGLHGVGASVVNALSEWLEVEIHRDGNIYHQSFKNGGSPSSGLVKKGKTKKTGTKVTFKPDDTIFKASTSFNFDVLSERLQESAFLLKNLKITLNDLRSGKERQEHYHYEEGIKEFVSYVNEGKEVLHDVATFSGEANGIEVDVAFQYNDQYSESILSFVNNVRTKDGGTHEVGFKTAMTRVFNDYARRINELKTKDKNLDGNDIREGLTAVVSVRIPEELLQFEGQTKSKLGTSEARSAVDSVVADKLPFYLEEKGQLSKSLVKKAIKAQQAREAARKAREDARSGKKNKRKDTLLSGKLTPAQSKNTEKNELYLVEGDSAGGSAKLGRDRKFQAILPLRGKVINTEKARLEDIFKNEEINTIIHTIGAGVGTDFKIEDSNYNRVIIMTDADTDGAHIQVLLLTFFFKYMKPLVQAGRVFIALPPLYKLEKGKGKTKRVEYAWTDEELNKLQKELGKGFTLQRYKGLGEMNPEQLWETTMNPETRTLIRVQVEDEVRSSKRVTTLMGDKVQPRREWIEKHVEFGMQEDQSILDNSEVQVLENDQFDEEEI
# T2 sequence (P0C1U9 whole entry partner): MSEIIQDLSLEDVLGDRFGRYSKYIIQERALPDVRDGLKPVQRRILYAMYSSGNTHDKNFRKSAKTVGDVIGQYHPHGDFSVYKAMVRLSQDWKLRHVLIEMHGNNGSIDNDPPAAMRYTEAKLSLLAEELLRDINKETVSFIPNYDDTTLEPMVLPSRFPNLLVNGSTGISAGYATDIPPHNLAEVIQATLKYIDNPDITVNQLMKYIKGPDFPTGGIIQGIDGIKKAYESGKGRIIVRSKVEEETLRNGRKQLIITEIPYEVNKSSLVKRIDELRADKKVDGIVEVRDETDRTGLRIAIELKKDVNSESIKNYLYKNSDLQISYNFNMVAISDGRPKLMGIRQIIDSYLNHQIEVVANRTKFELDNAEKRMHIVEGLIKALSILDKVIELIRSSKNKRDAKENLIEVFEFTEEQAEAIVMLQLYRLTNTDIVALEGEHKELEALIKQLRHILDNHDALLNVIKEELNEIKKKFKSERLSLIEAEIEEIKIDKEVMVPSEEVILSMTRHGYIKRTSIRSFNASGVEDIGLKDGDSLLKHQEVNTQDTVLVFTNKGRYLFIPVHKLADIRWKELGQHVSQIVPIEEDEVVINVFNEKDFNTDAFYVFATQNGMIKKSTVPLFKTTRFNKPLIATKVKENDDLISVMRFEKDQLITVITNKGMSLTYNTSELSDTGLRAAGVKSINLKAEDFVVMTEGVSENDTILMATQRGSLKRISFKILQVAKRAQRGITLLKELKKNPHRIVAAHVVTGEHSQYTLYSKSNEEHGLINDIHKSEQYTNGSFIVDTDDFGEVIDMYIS
# [8] = molecular target: T2, S. aureus topoisomerase IV; experiment: S. aureus topoisomerase IV ATPase assay; assay type: biochemical
structure (smiles),measurement,setting,value
"CC(=O)c1ccc2cc(S(=O)(=O)Nc3ccc(Br)cc3)ccc2c1 [Compound 5e, 6-Acetyl-N-(4-bromophenyl)naphthalene-2-sulfonamide]",IC50,"MCF7 cells; Homo sapiens, MCF7, 48 h, read-out: IC50 (μM) MCF7",43.1 µM
same,"(SI) MCF7, selectivity index",MCF7 cells; SI = IC50 MDCK cell/IC50 MCF7 cell,2.22
same,IL6 gene expression level,IL6,significant reduction
same,STAT3 gene expression level,STAT3 [1],significant reduction
same,BAX gene expression level,BAX,significantly increased
same,Cyclin D1 gene expression level,Cyclin D1,significant reduction
same,c-MYC gene expression level,c-MYC,significant reduction
same,"Zone of inhibition, inhibition scale",S. aureus ATCC 25923; S. aureus ATCC 25923,+++ (15–17 mm (+++))
same,Zone of inhibition,"S. aureus ATCC 25923; S. aureus ATCC 25923, average of triplicate",16 mm
same,"Zone of inhibition, inhibition scale",E. coli O157 ATCC 700728; E. coli O157 ATCC 700728,++ (12–14 mm (++))
same,Zone of inhibition,"E. coli O157 ATCC 700728; E. coli O157 ATCC 700728, average of triplicate",12 mm
same,"Zone of inhibition, inhibition scale",C. albicans ATCC 10231 [2]; C. albicans ATCC 10231,+++ (15–17 mm (+++))
same,Zone of inhibition,"C. albicans ATCC 10231 [2]; C. albicans ATCC 10231, average of triplicate",15 mm
same,"Zone of inhibition, inhibition scale",A. flavus isolate,+ (7–11 mm (+))
same,Zone of inhibition,A. flavus isolate; average of triplicate,11 mm
same,MIC,C. albicans ATCC 10231 [3],20 mg/mL
same,IC50,"STAT3 [4]; STAT3 phosphorylation IC50 (μM) (mean ± SD), ELISA, eight dilutions 100-0.03 μM",3.01 ± 0.06 µM
same,Potency as STAT3 inhibitor relative to lead compound I,STAT3 [4]; higher potency than compound I,approximately 2 fold
same,IC50,S. aureus DNA gyrase [5],21.8 µM
same,IC50,S. aureus DNA gyrase [6],3.04 µM
same,IC50,[7],18.9 µM
same,IC50,[8],5.96 µM
same,"Activity relative to ciprofloxacin, topoisomerase IV ATPase assay","[8]; S. aureus, less than ciprofloxacin",more than 3 fold
